# According to ChEMBL document CHEMBL1926503, “Efficient one-pot preparation of novel fused chromeno[2,3-d]pyrimidine and pyrano[2,3-d]pyrimidine derivatives” (2012):
# Columns and labels:
# Format in all cases: functional
# Candida albicans [1] = experiment: Antifungal activity against Candida albicans at 1 to 10 mg/mL after 3 to 4 days by agar well diffusion method
# Summary of the method: (§1)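 Fungi were grown on Sabouraud dextrose agar (glucose–peptone–agar 40:10:15) after single-spore purification. Wells (4 mm × 2 mm) were cut and their bottoms sealed with 0.8% soft agar, then loaded with DMSO solutions at 10 mg/mL. DMSO served as control and amphotericin B as reference. Plates incubated at 30 °C for 3–4 days. Inhibition zone diameter was measured three times by caliper and averaged.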
# Pseudomonas aeruginosa = experiment: Antibacterial activity against Pseudomonas aeruginosa at 1 to 10 mg/mL after 24 hrs by agar well diffusion method
# Summary of the method: (§2)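 Agar well diffusion. Bacterial pellets from a 24 h culture (about 10⁴–10⁶ CFU/ml) were spread on nutrient agar (tryptone 1%, yeast extract 0.5%, NaCl 0.5%, agar 1%, pH 7.0). Wells received DMSO solutions at 10 mg/mL, with DMSO as control and tetracycline as reference. Plates ran 24 h at 37 °C. Each zone was measured three times by caliper and averaged; three runs per culture.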
# Aspergillus flavus [2] = experiment: Antifungal activity against Aspergillus flavus after 3 to 4 days by agar well diffusion method
# Summary of the method: (§3)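 Agar well diffusion on Sabouraud dextrose agar (glucose–peptone–agar 40:10:15), with cultures purified by single-spore isolation. Wells (4 mm × 2 mm) were sealed at the bottom with 0.8% soft agar and loaded with DMSO solutions. DMSO served as control and amphotericin B as reference. Incubation was 30 °C for 3–4 days; each zone was measured three times by caliper and averaged.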
# Staphylococcus aureus = experiment: Antibacterial activity against Staphylococcus aureus at 1 to 10 mg/mL after 24 hrs by agar well diffusion method; summary of the method: as §2
# Candida albicans [3] = experiment: Antifungal activity against Candida albicans after 3 to 4 days by agar well diffusion method; summary of the method: as §3
# Aspergillus flavus [4] = experiment: Antifungal activity against Aspergillus flavus at 1 to 10 mg/mL after 3 to 4 days by agar well diffusion method; summary of the method: as §1
SMILES,diameter of the inhibition zone (DIZ) (Candida albicans [1]) [mm],diameter of the inhibition zone (DIZ) (Pseudomonas aeruginosa) [mm],MIC (Aspergillus flavus [2]) [µg/mL],diameter of the inhibition zone (DIZ) (Staphylococcus aureus) [mm],MIC (Candida albicans [3]) [µg/mL],diameter of the inhibition zone (DIZ) (Aspergillus flavus [4]) [mm]
COc1cc(C2c3c(nc[nH]c3=O)Oc3[nH]c(=S)[nH]c(=O)c32)cc(OC)c1OC (centres undefined),11,13,< 50,15,< 50,0
O=c1[nH]c(=S)nc2oc3cc(O)ccc3cc1-2,0,14,< 50,15,< 50,0
CCOC=C1C(=O)NC(=S)NC1=O,12,13,,13,,0
C[C@@H]1[C@H](O)[C@@H](C)/C=C/C=C/C=C/C=C/C=C/C=C/C=C/[C@H](O[C@@H]2O[C@H](C)[C@@H](O)[C@H](N)[C@@H]2O)C[C@@H]2O[C@](O)(C[C@@H](O)C[C@@H](O)[C@H](O)CC[C@@H](O)C[C@@H](O)CC(=O)O[C@H]1C)C[C@H](O)[C@H]2C(=O)O [AMPHOTERICIN B],19,,,,,16
NNC=C1C(=O)NC(=S)NC1=O,0,18,,18,,36
COc1cc(C2C(C#N)=C(NS(=O)(=O)c3ccccc3)Oc3[nH]c(=S)[nH]c(=O)c32)cc(OC)c1OC (centres undefined),12,13,< 50,14,< 50,0
CN(C)[C@@H]1C(O)=C(C(N)=O)C(=O)[C@@]2(O)C(O)=C3C(=O)c4c(O)cccc4[C@@](C)(O)[C@H]3C[C@@H]12 [TETRACYCLINE],,28,,26,,
CCOC(=O)C1=C(N)Oc2[nH]c(=S)[nH]c(=O)c2C1c1ccc(Cl)cc1 (centres undefined),13,19,< 50,16,< 50,0
CCOC(=O)C1=C(N)Sc2[nH]c(=S)[nH]c(=S)c2C1c1ccc(Cl)cc1 (centres undefined),14,18,< 50,16,< 50,14
COc1cc(C2c3c(nc(N)c(C#N)c3N)Oc3[nH]c(=S)[nH]c(=O)c32)cc(OC)c1OC (centres undefined),10,12,< 50,13,< 50,0
COc1cc(C2C(C#N)=C(N)Oc3[nH]c(=S)[nH]c(=O)c32)cc(OC)c1OC (centres undefined),10,13,< 50,13,< 50,0
